In ChEMBL document CHEMBL5724801, “EUbOPEN Chemogenomics Library - Multiplex” (2024):
Where “and” joins values, the source holds several entries; their conditions need not be identical. Equal entries are not always repeated.

System: HEK-293T
Experiment: Multiplex assay against HEK293T
Assay type: toxicity, cell-based
Conditions: human
In short: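 Live cells were stained at seeding with Hoechst33342, BioTracker Green Microtubule Cytoskeleton Dye, MitoTracker Red and Annexin V Alexa Fluor 680, then imaged on a CQ1 microscope at 37°C and 5% CO2 after compound addition. CellPathfinder machine-learning gating split cells into Hoechst high-intensity objects or normal cells. Normal cells were split into healthy, pyknosed or fragmented nuclei, and pyknosed cells into mitotic or apoptotic. Tubulin, mitochondrial-mass and membrane-permeability phenotypes are per cents of healthy-nucleus cells.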

[1] = 12 h, 1 µM, compound concentration 1 uM
[2] = 12 h, 10 µM, compound concentration 10 uM
[3] = 24 h, 1 µM, compound concentration 1 uM
[4] = 24 h, 10 µM, compound concentration 10 uM
[5] = 48 h, 1 µM, compound concentration 1 uM
[6] = 48 h, 10 µM, compound concentration 10 uM

Compound: Cc1c(C(=O)NCCCN(C)C)sc2ncnc(Nc3ccc(F)cc3OC(C)CF)c12 (centres undefined)
- Population Apoptotic (%) [1]: 8.15% and 7.44%
- Population Fragmented Nuclei (%) [1]: 1.52% and 6.08%
- Population Hoechst High Intensity Objects (%) [1]: 0%
- Population Membrane Permeable-Phenotype (%) [1]: 0.79% and 5.56%
- Population Mitochondria Different-Phenotype (%) [1]: 38.58% and 38.89%
- Population Mitotic Cells (%) [1]: 91.85% and 92.56%
- Population Normal (%) [1]: 100%
- Population Pyknosed Nuclei (%) [1]: 34.18% and 81.76%
- Total Cell Count [1]: 395 and 148
- Population Apoptotic (%) [2]: 12.67% and 12.38%
- Population Fragmented Nuclei (%) [2]: 1.93% and 0.83%
- Population Healthy Nuclei (%) [2]: 25.6% and 12.4%
- Population Hoechst High Intensity Objects (%) [2]: 0%
- Population Mitotic Cells (%) [2]: 87.33% and 87.62%
- Population Normal (%) [2]: 100%
- Population Pyknosed Nuclei (%) [2]: 72.46% and 86.78%
- Population Tubulin-Different-Phenotype (%) [2]: 81.13% and 53.33%
- Total Cell Count [2]: 207 and 121
- Population Apoptotic (%) [3]: 11.02% and 10.43%
- Population Fragmented Nuclei (%) [3]: 2.43% and 2.58%
- Population Hoechst High Intensity Objects (%) [3]: 0%
- Population Membrane Permeable-Phenotype (%) [3]: 0.68% and 2.78%
- Population Mitochondria Different-Phenotype (%) [3]: 18.96% and 11.11%
- Population Mitotic Cells (%) [3]: 88.98% and 89.57%
- Population Normal (%) [3]: 100%
- Population Tubulin-Different-Phenotype (%) [3]: 36.57% and 13.89%
- Population Apoptotic (%) [4]: 33.73% and 30.77%
- Population Fragmented Nuclei (%) [4]: 1.65% and 0%
- Population Healthy Nuclei (%) [4]: 29.75% and 17.27%
- Population Hoechst High Intensity Objects (%) [4]: 0%
- Population Membrane Permeable-Phenotype (%) [4]: 1.39% and 0%
- Population Mitochondria Different-Phenotype (%) [4]: 69.44% and 26.32%
- Population Mitotic Cells (%) [4]: 66.27% and 69.23%
- Population Normal (%) [4]: 100%
- Population Pyknosed Nuclei (%) [4]: 68.6% and 82.73%
- Population Tubulin-Different-Phenotype (%) [4]: 80.56% and 73.68%
- Total Cell Count [4]: 242 and 110
- Population Apoptotic (%) [5]: 9.92% and 23.86%
- Population Fragmented Nuclei (%) [5]: 3.85% and 2.43%
- Population Healthy Nuclei (%) [5]: 86.64% and 54.85%
- Population Hoechst High Intensity Objects (%) [5]: 0%
- Population Membrane Permeable-Phenotype (%) [5]: 6.37% and 1.77%
- Population Mitochondria Different-Phenotype (%) [5]: 17.27% and 49.56%
- Population Mitotic Cells (%) [5]: 90.08% and 76.14%
- Population Normal (%) [5]: 100%
- Population Apoptotic (%) [6]: 42.07% and 65.33%
- Population Fragmented Nuclei (%) [6]: 1.78% and 1.64%
- Population Healthy Nuclei (%) [6]: 46.62% and 36.89%
- Population Hoechst High Intensity Objects (%) [6]: 0.35% and 0.81%
- Population Membrane Permeable-Phenotype (%) [6]: 1.53% and 0%
- Population Mitochondria Different-Phenotype (%) [6]: 90.84% and 55.56%
- Population Mitotic Cells (%) [6]: 57.93% and 34.67%
- Population Normal (%) [6]: 99.65% and 99.19%
- Population Pyknosed Nuclei (%) [6]: 51.6% and 61.48%
- Population Tubulin-Different-Phenotype (%) [6]: 30.53% and 82.22%
- Total Cell Count [6]: 282 and 123

Compound: CC(C)[C@H](C(=O)Nc1ccc(C(=O)NO)cc1)c1ccccc1 [AR-42]
- Population Apoptotic (%) [1]: 11.9% and 3.88%
- Population Fragmented Nuclei (%) [1]: 1.31% and 2.38%
- Population Healthy Nuclei (%) [1]: 54.83% and 20.83%
- Population Hoechst High Intensity Objects (%) [1]: 0% and 0.59%
- Population Membrane Permeable-Phenotype (%) [1]: 0.95% and 0%
- Population Mitochondria Different-Phenotype (%) [1]: 22.38% and 11.43%
- Population Mitotic Cells (%) [1]: 88.1% and 96.12%
- Population Normal (%) [1]: 100% and 99.41%
- Population Pyknosed Nuclei (%) [1]: 43.86% and 76.79%
- Total Cell Count [1]: 383 and 169
- Population Apoptotic (%) [2]: 11.02% and 12.75%
- Population Fragmented Nuclei (%) [2]: 2.96% and 3.72%
- Population Hoechst High Intensity Objects (%) [2]: 0.37% and 0%
- Population Membrane Permeable-Phenotype (%) [2]: 0% and 3.12%
- Population Mitotic Cells (%) [2]: 88.98% and 87.25%
- Population Normal (%) [2]: 99.63% and 100%
- Population Pyknosed Nuclei (%) [2]: 43.7% and 79.26%
- Population Tubulin-Different-Phenotype (%) [2]: 5.56% and 9.38%
- Total Cell Count [2]: 271 and 188
- Population Apoptotic (%) [3]: 31.4% and 16.41%
- Population Fragmented Nuclei (%) [3]: 3.26% and 2.2%
- Population Healthy Nuclei (%) [3]: 63.86% and 27.47%
- Population Hoechst High Intensity Objects (%) [3]: 0%
- Population Membrane Permeable-Phenotype (%) [3]: 0.43% and 0%
- Population Mitochondria Different-Phenotype (%) [3]: 22.55% and 10%
- Population Mitotic Cells (%) [3]: 68.6% and 83.59%
- Population Normal (%) [3]: 100%
- Population Pyknosed Nuclei (%) [3]: 32.88% and 70.33%
- Population Tubulin-Different-Phenotype (%) [3]: 18.3% and 14%
- Total Cell Count [3]: 368 and 182
- Population Apoptotic (%) [4]: 25.32% and 20.83%
- Population Fragmented Nuclei (%) [4]: 1.5% and 2.78%
- Population Healthy Nuclei (%) [4]: 68.8% and 30.56%
- Population Hoechst High Intensity Objects (%) [4]: 0% and 0.55%
- Population Membrane Permeable-Phenotype (%) [4]: 1.09% and 1.82%
- Population Mitochondria Different-Phenotype (%) [4]: 14.21% and 14.55%
- Population Mitotic Cells (%) [4]: 74.68% and 79.17%
- Population Normal (%) [4]: 100% and 99.45%
- Population Pyknosed Nuclei (%) [4]: 29.7% and 66.67%
- Population Tubulin-Different-Phenotype (%) [4]: 2.73% and 3.64%
- Total Cell Count [4]: 266 and 181
- Population Apoptotic (%) [5]: 38.66% and 18.09%
- Population Fragmented Nuclei (%) [5]: 3.58% and 2.58%
- Population Healthy Nuclei (%) [5]: 60.9% and 36.77%
- Population Hoechst High Intensity Objects (%) [5]: 1.18% and 0%
- Population Membrane Permeable-Phenotype (%) [5]: 0.49% and 3.51%
- Population Mitochondria Different-Phenotype (%) [5]: 58.33% and 29.82%
- Population Mitotic Cells (%) [5]: 61.34% and 81.91%
- Population Normal (%) [5]: 98.82% and 100%
- Population Pyknosed Nuclei (%) [5]: 35.52% and 60.65%
- Population Tubulin-Different-Phenotype (%) [5]: 21.57% and 47.37%
- Total Cell Count [5]: 339 and 155
- Population Apoptotic (%) [6]: 22.22% and 36.27%
- Population Fragmented Nuclei (%) [6]: 2.93% and 2.55%
- Population Healthy Nuclei (%) [6]: 66.95% and 32.48%
- Population Hoechst High Intensity Objects (%) [6]: 0.42% and 0%
- Population Membrane Permeable-Phenotype (%) [6]: 5% and 3.92%
- Population Mitochondria Different-Phenotype (%) [6]: 22.5% and 11.76%
- Population Mitotic Cells (%) [6]: 77.78% and 63.73%
- Population Normal (%) [6]: 99.58% and 100%
- Population Pyknosed Nuclei (%) [6]: 30.13% and 64.97%
- Population Tubulin-Different-Phenotype (%) [6]: 9.38% and 15.69%
- Total Cell Count [6]: 240 and 157
